Active and inactive are the calls of the source. The calls are words filed in the database; no cut-off is given here.

As a reminder, the EC50 is the concentration that produces a half-maximal response. What is called IC50 is the midpoint of a concentration-inhibition curve.

T2 sequence (O14744 whole entry): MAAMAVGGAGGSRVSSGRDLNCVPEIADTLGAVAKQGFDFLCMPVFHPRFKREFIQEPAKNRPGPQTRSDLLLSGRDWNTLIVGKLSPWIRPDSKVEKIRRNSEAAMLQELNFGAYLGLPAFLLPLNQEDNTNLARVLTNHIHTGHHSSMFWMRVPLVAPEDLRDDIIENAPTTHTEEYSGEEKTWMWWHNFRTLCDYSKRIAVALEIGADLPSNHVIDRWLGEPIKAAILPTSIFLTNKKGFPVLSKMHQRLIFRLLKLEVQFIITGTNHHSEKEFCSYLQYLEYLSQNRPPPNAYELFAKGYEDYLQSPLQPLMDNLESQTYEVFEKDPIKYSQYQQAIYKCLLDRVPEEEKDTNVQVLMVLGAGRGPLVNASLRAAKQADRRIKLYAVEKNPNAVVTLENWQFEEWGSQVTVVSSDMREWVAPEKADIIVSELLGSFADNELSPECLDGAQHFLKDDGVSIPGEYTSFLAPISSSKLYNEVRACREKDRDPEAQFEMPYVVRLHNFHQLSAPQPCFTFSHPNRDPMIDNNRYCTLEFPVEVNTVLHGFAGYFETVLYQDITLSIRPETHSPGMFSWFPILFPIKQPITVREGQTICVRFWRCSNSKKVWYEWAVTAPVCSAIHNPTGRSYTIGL
T2 sequence (Q9BQA1 whole entry, further chain): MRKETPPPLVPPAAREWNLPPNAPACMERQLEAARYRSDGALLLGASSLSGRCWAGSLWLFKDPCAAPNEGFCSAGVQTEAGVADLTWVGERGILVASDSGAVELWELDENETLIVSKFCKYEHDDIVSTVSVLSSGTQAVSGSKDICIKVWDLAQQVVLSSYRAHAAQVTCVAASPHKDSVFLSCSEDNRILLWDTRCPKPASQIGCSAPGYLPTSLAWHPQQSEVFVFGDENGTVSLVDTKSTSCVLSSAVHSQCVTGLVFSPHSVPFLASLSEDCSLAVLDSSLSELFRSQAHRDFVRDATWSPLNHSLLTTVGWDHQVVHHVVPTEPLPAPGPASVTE

The first data set has as its system MV4-11. Put plainly: Cytotoxicity against human MV411 cells assessed as cell growth inhibition after 8 days by Cell Titer-Glo assay. The format is functional, cell-based. To be noted: MV4-11, 192 h. In a few lines: (§1)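 Cancer lines grown in RPMI1640 with 10% FBS and 1% penicillin/streptomycin, 5% CO2, 37 °C. Seeded at 0.5–1 × 10^5 cells/well; compound (0–100 μM) added after 6 h. Counted and replated at equal numbers with fresh medium and compound every 4 days, up to 12 days. Viable cells by CellTiter-Glo luminescence; concentration–response curves fitted at each time point.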
In general terms: Cellular ATP, detected with luciferase, serves as a proxy for viable cell number.
Consider `COC(=O)c1ccccc1NC(=O)CSc1nc2cc(OC)ccc2[nH]1`, for which the half-maximal effective concentration (EC50) stood at 25.7 µM.

The next data set relates to MV4-11. Put plainly: Cytotoxicity against human MV411 cells assessed as cell growth inhibition after 4 days by Cell Titer-Glo assay. In kind it is functional, cell-based. The settings on record: MV4-11, 96 h. In short, it runs like this:
as §1
In the case of `COC(=O)c1ccccc1NC(=O)CSc1nc2cc(OC)ccc2[nH]1`, the 50% effective concentration (EC50) was 80.7 µM.

For another data set, the target named is T1, PRMT5/MEP50 complex (Homo sapiens) (UniProt O14744+Q9BQA1). Nature of the data set: Non-competitive inhibition of recombinant human N-terminal FLAG-tagged PRMT5 (2 to end residues) /human N-terminal His-tagged MEP50 (2 to end residues) expressed in HEK293F cells using peptide substrate preincubated for 15 mins followed by substrate/[3H]-SAM addition measured after 60 mins under varying concentration of peptide.
Details: not given
In kind it is cell-based. In a few lines:
(§2)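 Mechanism study in modified Tris buffer. PRMT5/MEP50 preincubated 15 min at RT with serially diluted compound (1% DMSO final), then peptide added and reaction started with [3H]-SAM. For the SAM study, [3H]-SAM was set at 7 concentrations with fixed peptide. For the peptide study, peptide was set at 7 concentrations with fixed SAM. Run 60 min at RT, stopped with cold SAM, Flashplate capture, MicroBeta counting.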
Consider `COC(=O)c1ccccc1NC(=O)CSc1nc2cc(OC)ccc2[nH]1`, for which the inhibition entry is “Active”.

In a further data set the test system is Z-138. Put plainly: Cytotoxicity against human Z138 cells assessed as cell growth inhibition after 12 days by Cell Titer-Glo assay. The format is functional, cell-based. The settings on record: Z-138, 288 h. In a few lines: as §1
Take `COC(=O)c1ccccc1NC(=O)CSc1nc2cc(OC)ccc2[nH]1`: the EC50 fell in the range of 15 to 70 µM.

A further data set has as its target T2, PRMT5/MEP50 complex (Homo sapiens, UniProt O14744). Nature of the data set: Inhibition of recombinant human N-terminal FLAG-tagged PRMT5 (2 to end residues)/human N-terminal His-tagged MEP50 (2 to end residues) expressed in HEK293F cells using histone H4 as substrate in presence of [3H]-SAM after 60 mins by chemiluminescent assay. In kind it is cell-based, HEK293. The settings on record: in the assay text read “radioactive methylation assay” for “chemiluminescent assay”. In a few lines: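 PRMT5/MEP50 complex in modified Tris buffer with 3-fold diluted compound (1% DMSO final) preincubated 15 min at RT. Substrate added and reaction started with [3H]-SAM; 60 min at RT, stopped with cold SAM. Transferred to Flashplate, washed, counted on MicroBeta.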
In the case of `Cc1ccc(OCc2nnc3sc(-c4cccnc4)nn23)cc1`, the IC50 was above 200 µM.
`O=C(/C=C/c1ccc(-c2ccccc2[N+](=O)[O-])o1)c1ccccc1`: the IC50 amounted to 169 µM.
Same read-out and setting: with `OCCNCc1c(OCc2ccccc2F)ccc2ccccc12` the figure was 172 µM; with `COC(=O)c1ccccc1NC(=O)CSc1nc2ccccc2[nH]1`, 24 µM.

Another data set addresses T1, PRMT5/MEP50 complex (Homo sapiens). Put plainly: Competitive inhibition of recombinant human N-terminal FLAG-tagged PRMT5 (2 to end residues) /human N-terminal His-tagged MEP50 (2 to end residues) expressed in HEK293F cells using peptide substrate preincubated for 15 mins followed by substrate/[3H]-SAM addition measured after 60 mins under varying concentration of peptide.
Details: not given
The format is cell-based. In a few lines: as §2
For `O=C(NC[C@H](O)CN1CCc2ccccc2C1)c1cc(NC2COC2)ncn1`, the inhibition entry was “Active”.

Test system in another data set: not listed separately
Put plainly: Cytotoxicity against human RCTEC assessed as cell growth inhibition after 8 days by Cell Titer-Glo assay. The format is cell-based. To be noted: 192 h. In short, it runs like this:
(§3)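 Normal cells (HUVEC from ATCC; RCTEC) grown in RPMI1640 with 10% FBS and 1% penicillin/streptomycin, 5% CO2, 37 °C. Seeded at 0.5–1 × 10^5 cells/well; compound (0–100 μM) added after 6 h. Cells counted and replated with fresh medium and compound every 4 days over 8 days. Viability by CellTiter-Glo luminescence; concentration–response curves fitted at each time point.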
On to `COC(=O)c1ccccc1NC(=O)CSc1nc2cc(OC)ccc2[nH]1`, for which the Activity entry is reported as “Non-Toxic”.

Another data set concerns the target T1, PRMT5/MEP50 complex (Homo sapiens). Nature of the data set: Uncompetitive inhibition of recombinant human N-terminal FLAG-tagged PRMT5 (2 to end residues) /human N-terminal His-tagged MEP50 (2 to end residues) expressed in HEK293F cells using peptide substrate preincubated for 15 mins followed by substrate/[3H]-SAM addition measured after 60 mins under varying concentration of SAM. The format is cell-based.
Details: not given
In short, it runs like this: as §2
In the case of `O=C(NC[C@H](O)CN1CCc2ccccc2C1)c1cc(NC2COC2)ncn1`, the inhibition result is “Active”.

The next data set has as its system JeKo-1. Nature of the data set: Cytotoxicity against human JeKo1 cells assessed as cell growth inhibition after 12 days by Cell Titer-Glo assay. The format is functional, cell-based. To be noted: JeKo-1, 288 h. In a few lines: as §1
Regarding `COC(=O)c1ccccc1NC(=O)CSc1nc2cc(OC)ccc2[nH]1`, the EC50 fell in the range of 15 to 70 µM.

Another data set concerns the target T2, PRMT5/MEP50 complex. Put plainly: Inhibition of recombinant human N-terminal FLAG-tagged PRMT5 (2 to end residues) /human N-terminal His-tagged MEP50 (2 to end residues) expressed in HEK293F cells using histone H4 as substrate preincubated for 15 mins followed by substrate/S-adenosyl methionine addition measured after 60 mins by alpha LISA assay. Set-up: species or system HEK293.
Details: not given
Regarding `COc1ccc2[nH]c(SCC(=O)Nc3ccccc3C)nc2c1`, the half-maximal inhibitory concentration (IC50) was above 200 µM.
Same read-out and setting: to `COc1ccc2[nH]c(SCC(=O)Nc3ccccc3C(=O)N(C)C)nc2c1` belongs above 200 µM; to `COC(=O)c1ccncc1NC(=O)CSc1nc2cc(OC)ccc2[nH]1`, 2.4 µM; to `Cc1ccc(OCc2nnc3sc(-c4cccnc4)nn23)cc1`, 26 µM.
`COc1ccc2[nH]c(SCC(=O)Nc3ccccc3Cl)nc2c1`: the IC50 is 47 µM.
Same read-out and setting: with `COc1ccc2[nH]c(SCC(=O)Nc3ccccc3C(C)=O)nc2c1` the figure was 2.9 µM; with `COC(=O)c1ccccc1NC(=O)CSc1nc2ccncc2[nH]1`, 87 µM.
The same measure, in the same setting: with `CCOc1ccc2[nH]c(SCC(=O)Nc3ccccc3C(=O)OC)nc2c1` the figure was 0.35 µM.
The same measure, in the same setting: with `CNC(=O)c1ccccc1NC(=O)CSc1nc2cc(OC)ccc2[nH]1` the figure was above 200 µM; with `COC(=O)c1ccccc1NC(=O)CSc1nc2cc(F)ccc2[nH]1`, 3.3 µM; with `COC(=O)c1ccccc1NC(=O)CSc1nc2cc([N+](=O)[O-])ccc2[nH]1`, 0.83 µM.
With `COC(=O)c1ccccc1NC(=O)CSc1nc2cc(O)ccc2[nH]1`, the concentration for half-maximal inhibition (IC50) was above 100 µM.
Same read-out and setting: to `COc1ccc2[nH]c(SCC(=O)Nc3ccccc3N(C)C)nc2c1` belongs 25 µM; to `O=C(/C=C/c1ccc(-c2ccccc2[N+](=O)[O-])o1)c1ccccc1`, 23 µM.
Same read-out and setting: to `COC(=O)c1ccccc1NC(=O)CSc1nc2cc(N(C)C)ccc2[nH]1` belongs 0.33 µM; to `COC(=O)c1ccccc1NC(=O)CSc1nc2c(Cl)cccc2[nH]1`, above 100 µM; to `COC(=O)c1ccccc1NC(=O)CSc1nc2nc(OC)ccc2[nH]1`, 8.4 µM.
For `OCCNCc1c(OCc2ccccc2F)ccc2ccccc12`, the IC50 was found to be 18 µM.
Turning to `COc1ccc2[nH]c(SCC(=O)Nc3ccccc3)nc2c1`, the IC50 was 33 µM.
Consider `CCOC(=O)c1ccccc1NC(=O)CSc1nc2cc(OC)ccc2[nH]1`, for which the IC50 is 1.9 µM.
Regarding `COC(=O)c1ccccc1NC(=O)CSc1nc2cc(C)ccc2[nH]1`, the concentration for half-maximal inhibition (IC50) came out at 1.4 µM.
Still for that read-out and setting: with `COC(=O)c1ccccc1NC(=O)CSc1nc2c(C)cccc2[nH]1` the figure was above 100 µM; with `COC(=O)c1ccccc1NC(=O)CSc1nc2cc(OC(C)C)ccc2[nH]1`, 2.8 µM.
On the same count and under the same terms, to `COC(=O)c1ccccc1NC(=O)CSc1nc2ccccc2[nH]1` belongs 8.1 µM; to `COC(=O)c1ccccc1NC(=O)CSc1nc2cc(Cl)ccc2[nH]1`, 0.5 µM.
`COc1ccc2[nH]c(SCC(=O)Nc3ccccc3OC)nc2c1`: the IC50 was 19 µM.
The same measure, in the same setting: with `CCCOc1ccc2[nH]c(SCC(=O)Nc3ccccc3C(=O)OC)nc2c1` the figure was 0.53 µM.
Same read-out and setting: with `Clc1ccc(CNCC2CCNCC2)cc1Cl` the figure was 27 µM.
As to `COC(=O)c1cccc(NC(=O)CSc2nc3cc(OC)ccc3[nH]2)c1`, the IC50 is 52 µM.
With `CNc1ccc2[nH]c(SCC(=O)Nc3ccccc3C(=O)OC)nc2c1`, the half-maximal inhibitory concentration (IC50) worked out at 1.6 µM.
On the same count and under the same terms, to `COC(=O)c1ccccc1NC(=O)CSc1nc2c(OC)cccc2[nH]1` belongs above 100 µM.
`COc1ccc(C(=O)NC2C=NCS2)c(OC)c1` (stereo not drawn): the 50% inhibitory concentration (IC50) came to 27 µM.
With `COC(=O)c1ccccc1NC(=O)CSc1nc2cc(Br)ccc2[nH]1`, the IC50 came out at 0.34 µM.
Turning to `COC(=O)c1ccccc1NC(=O)CSc1nc2cc(N)ccc2[nH]1`, the IC50 was found to be 40 µM.
On the same count and under the same terms, to `COC(=O)c1ccc(NC(=O)CSc2nc3cc(OC)ccc3[nH]2)cc1` belongs above 100 µM.
Same read-out and setting: to `COc1ccc2[nH]c(SCC(=O)Nc3ccccc3C(=O)O)nc2c1` belongs above 100 µM.

The subject of a further data set is MV4-11. Nature of the data set: Cytotoxicity against human MV411 cells assessed as cell growth inhibition after 12 days by Cell Titer-Glo assay. The settings on record: MV4-11, 288 h.
Regarding `COC(=O)c1ccccc1NC(=O)CSc1nc2cc(OC)ccc2[nH]1`, the EC50 amounted to 6.53 µM.

Another data set deals with T1, PRMT5/MEP50 complex (Homo sapiens). Nature of the data set: Competitive inhibition of recombinant human N-terminal FLAG-tagged PRMT5 (2 to end residues) /human N-terminal His-tagged MEP50 (2 to end residues) expressed in HEK293F cells using peptide substrate preincubated for 15 mins followed by substrate/[3H]-SAM addition measured after 60 mins under varying concentration of SAM. In kind it is cell-based.
Details: not given
In a few lines:
as §2
Turning to `COC(=O)c1ccccc1NC(=O)CSc1nc2cc(OC)ccc2[nH]1`, the inhibition result is “Active”.

A further data set concerns KOPN-8. Nature of the data set: Cytotoxicity against human KOPN8 cells assessed as cell growth inhibition after 12 days by Cell Titer-Glo assay. The settings on record: KOPN-8, 288 h.
Regarding `COC(=O)c1ccccc1NC(=O)CSc1nc2cc(OC)ccc2[nH]1`, the half-maximal effective concentration (EC50) is 15 to 70 µM.

For another data set, the target named is Protein arginine N-methyltransferase 5 (Homo sapiens) (UniProt O14744). Put plainly: Inhibition of PRMT5 in human MV411 cells assessed as downregulation of SmD3 after 6 days by Western blot analysis. The format is cell-based.
Sequence of Protein arginine N-methyltransferase 5 (Homo sapiens) (O14744 whole entry): as the sequence (O14744 whole entry) above
Details: not given
In a few lines: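 MV4-11 cells treated with compound over a 0–20 μM titration for 6 days. Whole-cell lysates run on 4–12% SDS-PAGE, transferred to nitrocellulose, blocked in 5% milk. Probed overnight at 4 °C with anti-symmetric dimethylarginine (SDMA) and GAPDH antibodies, then HRP secondary. SmD3-colocalizing band assessed.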
On the technique in general: In western blotting, separated proteins are transferred to a membrane and probed.
On to `COC(=O)c1ccccc1NC(=O)CSc1nc2cc(OC)ccc2[nH]1`, for which the inhibition entry was “Dose-dependent effect”.

The test system of a further data set is HUVEC. Put plainly: Cytotoxicity against human HUVEC assessed as cell growth inhibition after 8 days by Cell Titer-Glo assay. To be noted: 192 h. In kind it is cell-based. In short, it runs like this: as §3
Consider `COC(=O)c1ccccc1NC(=O)CSc1nc2cc(OC)ccc2[nH]1`, for which the Activity entry was “Non-Toxic”.
